From ChEMBL document CHEMBL1909619, “Synthesis and Toll-like receptor 4 (TLR4) activity of phosphatidylinositol dimannoside analogues” (J Med Chem, 2011) come the findings set out here.

The structures appear in SMILES notation. Active and inactive are the calls of the source. No cut-off for these calls is given here.

Series [1] has as its target T1, Toll-like receptor 4 (Mus musculus) (UniProt Q9QUK6).
T1 sequence (whole entry): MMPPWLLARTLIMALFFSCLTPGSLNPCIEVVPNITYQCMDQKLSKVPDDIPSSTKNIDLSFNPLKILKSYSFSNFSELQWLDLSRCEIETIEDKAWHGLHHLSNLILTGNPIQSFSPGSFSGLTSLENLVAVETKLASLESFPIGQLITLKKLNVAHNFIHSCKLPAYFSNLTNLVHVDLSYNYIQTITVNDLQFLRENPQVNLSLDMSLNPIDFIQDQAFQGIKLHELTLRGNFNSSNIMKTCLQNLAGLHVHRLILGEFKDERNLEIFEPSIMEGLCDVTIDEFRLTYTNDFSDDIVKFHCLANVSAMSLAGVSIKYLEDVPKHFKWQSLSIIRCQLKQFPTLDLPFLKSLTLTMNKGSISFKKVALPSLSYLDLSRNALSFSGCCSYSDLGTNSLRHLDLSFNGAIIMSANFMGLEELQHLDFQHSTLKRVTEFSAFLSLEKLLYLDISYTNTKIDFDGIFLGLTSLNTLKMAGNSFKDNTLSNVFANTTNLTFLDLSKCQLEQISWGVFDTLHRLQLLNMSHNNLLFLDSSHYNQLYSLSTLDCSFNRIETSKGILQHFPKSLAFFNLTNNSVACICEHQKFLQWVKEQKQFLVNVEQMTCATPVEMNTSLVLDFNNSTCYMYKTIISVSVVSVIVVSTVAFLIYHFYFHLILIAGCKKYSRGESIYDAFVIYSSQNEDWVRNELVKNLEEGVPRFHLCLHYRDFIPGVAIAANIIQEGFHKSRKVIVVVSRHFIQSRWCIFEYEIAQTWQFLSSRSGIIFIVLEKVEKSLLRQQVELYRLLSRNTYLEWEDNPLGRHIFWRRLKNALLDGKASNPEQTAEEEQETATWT
Briefly: Agonist activity at TLR4 in thioglycollate-elicited mouse peritoneal macrophages assessed as induction of IL-6 production in after 18 hrs by ELISA. Format: functional. In outline:
(§1)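 Thioglycollate-elicited mouse peritoneal macrophages were plated at 2×10^5 cells/well in RPMI-1640 with 10% fetal calf serum and penicillin-streptomycin. They were incubated 18 h at 37°C, 5% CO2 with compound, with or without 10 ng/ml LPS. IL-6 in the supernatant was measured by ELISA. Data are representative of at least two replicate experiments, and significance was tested by ANOVA.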

Series [2] is described as follows: Cytotoxicity against mouse peritoneal macrophages assessed as cell viability by trypan blue exclusion assay. The following applies: peritoneal macrophage cell. Format: cell-based. In outline:
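Thioglycollate-elicited mouse peritoneal macrophages were plated at 2×10^5 cells/well in supplemented RPMI-1640. They were exposed to compound, with or without 10 ng/ml LPS, for 18 h at 37°C, 5% CO2. Viability was then scored by trypan blue exclusion.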

For series [3], the target named is T1, Toll-like receptor 4 (Mus musculus). The experiment in a line: Enhancement of LPS-induced TLR4 activation in mouse peritoneal macrophages assessed as IL-6 production at 0.6 to 19.2 uM after 18 hrs by ELISA. In outline: as §1
For the next series, the target named is T2, Toll-like receptor 4 (Mus musculus, UniProt Q9QUK6).
T2 sequence (Q9QUK6 whole entry): T1 sequence (whole entry)
Briefly: (§2) Inhibition of LPS-induced TLR4 activation in thioglycollate-elicited mouse peritoneal macrophages assessed as inhibition of IL-6 production after 18 hrs by ELISA. The method, boiled down: as §1

Series [4] concerns the target T1, Toll-like receptor 4 (Mus musculus). Described as §2. In outline: as §1
In series [5] the test system is Sf9. Briefly: Binding affinity at MD1 transfected in Sf9 insect cells after 1 hr by native PAGE. Format: cell-based. In outline: (§3)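 MD-1 was expressed by baculovirus and purified by Ni-NTA affinity, anion exchange and gel filtration. It was combined with compound and then LPS in 20 mM Hepes pH 7.4/150 mM NaCl. After 1 h at room temperature, the mixture was analysed by native PAGE on a 4–20% gradient gel at pH 8.8.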

Series [6] relates to Sf9. Briefly: Competitive binding affinity at MD1 transfected in Sf9 insect cells after 1 hr by native PAGE in presence of LPS. Format: cell-based. The method, boiled down:
as §3

In series [7] the target is Toll-like receptor 4 (Homo sapiens) (UniProt O00206). The experiment in a line: Partial agonist activity at TLR4 transfected in Sf9 insect cells assessed as inhibition of LPS-mediated sTLR4/MD2 homodimerization after 1 hr by native PAGE. Format: functional, cell-based. In outline:
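The sTLR4 ectodomain/MD-2 complex was co-expressed in Hi5 insect cells from baculovirus made in SF9 cells. It was purified by Ni-NTA and Strep-Tactin affinity, tag removal with thrombin, and size exclusion. After 1 h at room temperature, the mixture was resolved by native PAGE on a 4–20% gel at pH 8.8.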

For the next series, the system named is Macrophage. Briefly: Induction of IL-6 production in TLR4-deficient mouse macrophages. Format: functional, cell-based.

Toll-like receptor 4 (Homo sapiens), sequence (O00206 whole entry, the tested form may be a part): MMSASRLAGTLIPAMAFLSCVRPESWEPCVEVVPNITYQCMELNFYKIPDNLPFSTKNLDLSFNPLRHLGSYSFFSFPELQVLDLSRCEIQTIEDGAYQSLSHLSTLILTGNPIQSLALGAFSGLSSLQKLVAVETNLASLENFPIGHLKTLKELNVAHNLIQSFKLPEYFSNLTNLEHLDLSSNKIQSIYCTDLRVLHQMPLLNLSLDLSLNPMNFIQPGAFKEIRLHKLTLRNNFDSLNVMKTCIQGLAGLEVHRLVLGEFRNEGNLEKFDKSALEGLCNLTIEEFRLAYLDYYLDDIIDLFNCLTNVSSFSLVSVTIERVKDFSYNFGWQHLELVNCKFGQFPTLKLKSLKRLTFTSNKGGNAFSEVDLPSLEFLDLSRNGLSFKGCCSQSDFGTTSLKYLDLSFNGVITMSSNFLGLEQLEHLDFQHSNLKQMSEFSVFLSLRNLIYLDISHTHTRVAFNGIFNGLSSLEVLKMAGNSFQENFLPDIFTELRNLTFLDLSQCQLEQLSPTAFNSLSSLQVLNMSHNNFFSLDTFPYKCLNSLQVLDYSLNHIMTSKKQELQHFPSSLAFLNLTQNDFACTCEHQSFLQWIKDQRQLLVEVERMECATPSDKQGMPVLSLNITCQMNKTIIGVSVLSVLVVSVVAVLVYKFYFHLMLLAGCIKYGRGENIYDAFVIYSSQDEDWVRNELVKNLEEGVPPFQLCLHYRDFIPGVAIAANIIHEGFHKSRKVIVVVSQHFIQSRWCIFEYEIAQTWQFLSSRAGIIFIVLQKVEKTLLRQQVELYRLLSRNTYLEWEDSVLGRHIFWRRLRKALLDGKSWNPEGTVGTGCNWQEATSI

With `CCCCCCCCCCCCCCCCO[C@H](COC(=O)CCCCCCCCCCCCCCC)COP(=O)(O)O[C@@H]1[C@H](O[C@H]2O[C@H](COC(=O)CCCCCCCCCCCCCCC)[C@@H](O)[C@H](O)[C@@H]2O)[C@H](O)[C@@H](O)[C@H](O)[C@H]1O[C@H]1O[C@H](CO)[C@@H](O)[C@H](O)[C@@H]1O`, the Activity is 275 pg/mL in series [1] and “Non-toxic” in series [2]. Further, the result in series [3] was Active.
As to `CCCCCCCCCCCCCCCCOC[C@H](COP(=O)(O)O[C@@H]1[C@H](O[C@H]2O[C@H](CO)[C@@H](O)[C@H](O)[C@@H]2O)[C@H](O)[C@@H](O)[C@H](O)[C@H]1O[C@H]1O[C@H](CO)[C@@H](O)[C@H](O)[C@@H]1O)OC(=O)CCCCCCCCCCCCCCC`, the results for the Activity in series [1] and in series [2] were 1130 pg/mL and “Non-toxic”, respectively. The half-inhibitory concentration (IC50) at Toll-like receptor 4 stood at 28.8 µM.
Regarding `CCCCCCCCCCCCCCCCO[C@H](COC(=O)CCCCCCCCCCCCCCC)COP(=O)(O)O[C@@H]1[C@H](O[C@H]2O[C@H](CO)[C@@H](O)[C@H](O)[C@@H]2O)[C@H](O)[C@@H](O)[C@H](O)[C@H]1O[C@H]1O[C@H](CO)[C@@H](O)[C@H](O)[C@@H]1O`, the results for the Activity in [1] and in series [2] were 1460 pg/mL and “Non-toxic”, respectively. Moreover, the half-inhibitory concentration (IC50) at Toll-like receptor 4 came out at 30.3 µM. For the same molecule, the inhibition result in series [4] is “Dose-dependent effect”.
For the molecule `CCCCCCCCCCCCCCCCO[C@H](COC(=O)CCCCCCCCCCCCCCC)COP(=O)(O)OC(CO[C@H]1O[C@H](CO)[C@@H](O)[C@H](O)[C@@H]1O)CO[C@H]1O[C@H](CO)[C@@H](O)[C@H](O)[C@@H]1O`, the Activity in series [1] is 923 pg/mL; in series [2], “Non-toxic”. For the same molecule, the IC50 on Toll-like receptor 4 amounted to 42.8 µM.
On to `CCCCCCCCCCCCCCCC(=O)OC[C@H](COP(=O)(O)O[C@@H]1[C@H](O[C@H]2O[C@H](CO)[C@@H](O)[C@H](O)[C@@H]2O)[C@H](O)[C@@H](O)[C@H](O)[C@H]1O[C@H]1O[C@H](CO)[C@@H](O)[C@H](O)[C@@H]1O)OC(=O)CCCCCCCCCCCCCCC`, for which the result (in the series with Sf9 [5]; in series [7]) was Active. The values for the Activity (in series [1]; in the series on Sf9 [6]; in [2]) were 817 pg/mL, “Dose-dependent effect” and “Non-toxic”, respectively. Also, the IC50 at Toll-like receptor 4 was 40.2 µM. Also, the result in the series with Macrophage was inactive.
Turning to `CCCCCCCCCCCCCCCCOC[C@H](COP(=O)(O)O[C@@H]1[C@H](O[C@H]2O[C@H](CO)[C@@H](O)[C@H](O)[C@@H]2O)[C@H](O)[C@@H](O)[C@H](O)[C@H]1O[C@H]1O[C@H](CO)[C@@H](O)[C@H](O)[C@@H]1O)OCCCCCCCCCCCCCCCC`, the results for the Activity in series [1] and in [2] were 494 pg/mL and “Non-toxic”, respectively. Also, the IC50 at Toll-like receptor 4 came to 23.3 µM.
The like results for `CCCCCCCCCCCCCCCC(=O)N[C@H](COC(=O)CCCCCCCCCCCCCCC)COP(=O)(O)O[C@@H]1[C@H](O[C@H]2O[C@H](CO)[C@@H](O)[C@H](O)[C@@H]2O)[C@H](O)[C@@H](O)[C@H](O)[C@H]1O[C@H]1O[C@H](CO)[C@@H](O)[C@H](O)[C@@H]1O` were, in that order, 664 pg/mL, “Non-toxic” and 22.7 µM.
For the molecule `CCCCCCCCCCCCCCCC(=O)OC[C@H](COP(=O)(O)OC(CO[C@H]1O[C@H](CO)[C@@H](O)[C@H](O)[C@@H]1O)CO[C@H]1O[C@H](CO)[C@@H](O)[C@H](O)[C@@H]1O)OC(=O)CCCCCCCCCCCCCCC`, the results for the Activity in series [1] and in series [2] were 143 pg/mL and “Non-toxic”, respectively. Besides, at Toll-like receptor 4, the IC50 was 12.9 µM.
